High-throughput results: PubChem, several laboratories
Sampled rows, rich in hits. Any-hit rate of the full collection: about 2%.
Bfl-1 A1 inh – inhibitors of the anti-apoptotic protein A1, read as caspase activation. MEF A1-2A-BIM cells, Caspase-Glo 3/7 luminescence, 3 h; percent of clofoctol response, vehicle zero. caspase activation, % (no concentration beside the values). 330,000 compounds, 0.066% hits;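 active = over half of replicate activation scores above 10%, or exactly half above 10 with the replicate mean above 10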
UPR XBP1 act – activators of adaptive arm of unfolded protein response (XBP1); 330,000 compounds, 0.33% hits; activation, % at 20 µM; CHO-XBP1 luciferase reporter, IRE1-XBP1 UPR activation, luminescence; percent of tunicamycin response, DMSO as zero;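 active = versus positive control, 20 µM dose yields 30% or more activation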
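Material: CHO cell line with stable XBP1 luciferase reporter; schedule: 16-18 h cell attachment at 37 °C, then 6 h compound exposure; signal: glow luminescence from Steady-Glo reagent; medium: serum-containing F12 medium, 10% FBS; benchmarks: tunicamycin 10 µg/mL and vehicle-only wells; read-out: percent activation relative to tunicamycin reference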
MC4R barr agon – agonists of human melanocortin 4 receptor (MC4R) beta-arrestin; P32245; U2OS MC4R beta-arrestin complementation, luminescence; percent of melanotan II response, DMSO zero; activation, % at 8.9 µM; 360,000 compounds, 0.98% hits; AID 540308;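 active = activation above a per-plate cutoff, the mean activation of sample wells on that plate plus 3 SD, cut at about 8% in these data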
Target sequence (P32245 whole entry, looked up): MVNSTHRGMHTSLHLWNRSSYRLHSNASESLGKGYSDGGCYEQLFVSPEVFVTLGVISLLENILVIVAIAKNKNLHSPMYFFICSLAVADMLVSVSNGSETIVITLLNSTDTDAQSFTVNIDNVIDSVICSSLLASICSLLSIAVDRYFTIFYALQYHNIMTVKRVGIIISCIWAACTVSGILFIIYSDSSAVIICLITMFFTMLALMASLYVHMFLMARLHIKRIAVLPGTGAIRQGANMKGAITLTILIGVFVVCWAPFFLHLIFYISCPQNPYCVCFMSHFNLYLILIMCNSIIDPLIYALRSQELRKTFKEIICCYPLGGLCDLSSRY
MC4R antagonist – blocks human MC4R cAMP signaling; MC4R-expressing cells, MTII-stimulated cAMP, LANCE TR-FRET; AID 540295; inhibition, % at 6.5 µM; 360,000 compounds, 0.48% hits;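 active = inhibition above its plate's cutoff, the mean of tested wells on that plate plus 3 SD, cut at about 29% in these data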
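Material: U2OS-MC4R stable cell line | Reagent: Melanotan II challenge after compound preincubation | Doses: One concentration, 6.5 µM nominal | Incubation: 30-min compound preincubation, 1-h Melanotan II challenge, 1-h detection, room temperature | Signal: TR-FRET cAMP assay | Replicates: One well per compound, no replicates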
UPR CHOP act – apoptotic UPR (CHOP) activation; 330,000 compounds, 0.34% hits; activation, % at 10 µM; CHO-CHOP luciferase reporter, luminescence; percent of tunicamycin response over DMSO baseline;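 active = at 10 µM dose, activation of 40% or more, normalized to positive control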
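System: CHO-CHOP luciferase reporter cell line | Buffer or medium: F12 medium containing 10% fetal bovine serum | Doses: One dose, 10 µM in 0.5% DMSO | Times: 6 h compound exposure at 37 °C after overnight seeding | Signal: Luciferase luminescence | Read-out: % activation vs tunicamycin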
Of the large screens only hits and unclear results are named; the others gave an inactive call.

CCOc1ccc(-n2c(N)c(-c3nc4ccccc4[nH]3)sc2=S)cc1	MC4R barr agon 8.8
Cc1ccc(C(=O)CSc2nnc(-c3c[nH]c4ccccc34)o2)cc1	MC4R barr agon 8.2
Brc1ccccc1/C=N/Nc1ccccn1	MC4R barr agon 9.4
Cc1cc(C(=O)CSc2nnc(N)s2)c(C)n1CCc1ccc(Cl)cc1	none
Nc1nc(CCl)nc(Nc2ccc3ccccc3c2)n1	MC4R barr agon 14.9 (no result: Bfl-1 A1 inh, UPR XBP1 act, UPR CHOP act)
Nc1ccc(O)c2c1C(=O)c1ccccc1C2=O	none
COCc1cc(C)nc(OCC(=O)N/N=C/c2ccco2)c1C#N	none
Cc1ccc2cc3cc(C(=O)N(CC(=O)NC4CCCC4)c4cccc(C)c4C)sc3nc2c1	MC4R antagonist 34.0
O=C(/C=C/c1ccco1)NC(=S)Nc1ccc(N2CCOCC2)c(Cl)c1	MC4R barr agon 22
COC(=O)/C=C1\C(=O)N(c2nc3ccc(OC)cc3s2)C(=S)N1c1ccc(F)cc1	UPR CHOP act 73 (no result: MC4R barr agon, MC4R antagonist)
Cc1ccc(C(=O)NC(=S)NCC(=O)c2ccccc2)cc1	MC4R barr agon 11.4
Oc1ccc(Cl)cc1Nc1nc(NCC2CCCO2)c2ccccc2n1 (centres undefined)	MC4R barr agon 11.8
COc1ccc(N2C(=O)c3ccccc3C2=O)cc1	none
COc1ccc(OC)c(N=c2oc3c(OC)cccc3cc2C(=O)NCc2ccco2)c1	none (no result: Bfl-1 A1 inh)
COC(=O)c1sc2ncccc2c1OCc1cccc(Cl)c1	none
NC(CCc1ccccc1)c1csc(NC(=O)NCC2CCCCC2)n1 (centres undefined)	MC4R barr agon 8.7 (no result: Bfl-1 A1 inh, UPR XBP1 act, UPR CHOP act)
CN(C)CCN(Cc1ccc(Cl)cc1)c1ccccn1	none
Cc1ccc(OCc2nnc(SCC(=O)c3ccccc3)n2-c2ccccc2)cc1	none
COCC(=O)N(C)C[C@@H]1Oc2cc(-c3ccc(F)cc3)ccc2S(=O)(=O)N([C@H](C)CO)C[C@H]1C	none (no result: Bfl-1 A1 inh, UPR XBP1 act, UPR CHOP act)
O=C(N/N=C/c1sc(=O)n(Cc2ccc(Br)cc2)c1Cl)c1ccco1	MC4R barr agon 26
O=C1Nc2ccccc2S/C1=C/Nc1cccc(Cl)c1	MC4R barr agon 13.2
Cc1cc(C)c(S(=O)(=O)NCCc2ccccc2)c(C)c1	MC4R barr agon 8.4
Nc1nnnn1/N=C/c1ccccc1OCc1ccc(Cl)cc1	MC4R barr agon 8.3
COc1ccccc1N1CCN(S(=O)(=O)CCNC(=O)CCc2ccccc2)CC1	none (no result: Bfl-1 A1 inh, UPR XBP1 act, UPR CHOP act)
CCCOc1ccc(F)cc1-c1cc(C(=O)Nc2ccc(OC)cc2C)[nH]n1	none (no result: Bfl-1 A1 inh, UPR XBP1 act, UPR CHOP act)
CC(=O)NCCNC(=O)c1ccc(Cn2c(=O)[nH]c3ccsc3c2=O)cc1	none
Cc1ccc(C)c(NC(=O)CN2C(=O)C3CC=CCC3C2=O)c1 (centres undefined)	none (no result: Bfl-1 A1 inh, UPR XBP1 act, UPR CHOP act)
CCc1nc2ccc(C(=O)NC(C)(C)C)cn2c1N(CC)Cc1cccc(Br)c1	none (no result: Bfl-1 A1 inh, UPR XBP1 act, UPR CHOP act)
Cc1cccc(COc2ccc(/C=N/NC(=O)c3nnn(-c4nonc4N)c3COc3ccc(F)cc3)cc2)c1	UPR XBP1 act 37.3
CC[n+]1c(/C=C/N(C)c2ccccc2)n(-c2ccccc2)c2ccc(-c3nc4ccccc4s3)cc21	MC4R barr agon 16
C[C@@H]1CN([C@H](C)CO)C(=O)CCCn2cc(nn2)CO[C@H]1CN(C)S(=O)(=O)c1ccc(-c2ccccc2)cc1	none (no result: Bfl-1 A1 inh, UPR XBP1 act, UPR CHOP act)
Cc1cc(-c2nnc3n2N=C(c2ccc(-c4ccccc4)cc2)CS3)n[nH]1	MC4R barr agon 9.3
Fc1cccc(/C=N/Nc2ccc(Cl)nn2)c1	MC4R barr agon 12
Cn1c(=O)[nH]c(=O)c2c1nc(NCCCO)n2Cc1ccc(F)cc1	none
Cc1ccc(NC(=S)NCc2ccccc2)cc1[N+](=O)[O-]	none
CCN(CC)C(=O)c1cccc(-c2csc(C(C)(O)c3ccncc3)n2)c1 (centres undefined)	none (no result: Bfl-1 A1 inh, UPR XBP1 act, UPR CHOP act)
CCOC(=O)c1c(NC(=O)c2ccccc2Cl)sc2c1CCc1ccccc1-2	none
CN1CCN(c2ccc(S(=O)(=O)N3CCCCC3)cc2NC(=O)/C=C/c2ccc(Cl)c([N+](=O)[O-])c2)CC1	none
CCCn1c(SCC(=O)NCc2ccc(OC)cc2)n[nH]c1=O	none
O=C(NCCc1ccccc1)c1cc(S(=O)(=O)N2CCCCC2)c[nH]1	none (no result: Bfl-1 A1 inh, UPR XBP1 act, UPR CHOP act)
COC(=O)c1sc2ncccc2c1OCc1c(Cl)cccc1Cl	MC4R barr agon 20
NC(CCc1ccccc1)c1csc(NC(=O)Nc2cccc(C(F)(F)F)c2)n1 (centres undefined)	MC4R barr agon 8.8 (no result: Bfl-1 A1 inh, UPR XBP1 act, UPR CHOP act)
